Source: paper PMC11965407 (Translational Psychiatry, 2025)
Entries after “also recorded” stand apart in the source; their conditions may differ. Where a name gives a salt, the structure may show the parent alone. Read-outs that look alike come from different tables or passages of the source.

Experiments:
neuronal Kv7 = settings: read-out: IC50, neuronal Kv7 inhibition; cited from earlier work
Kv7.2/Kv7.3 channels = Kv7.2/Kv7.3 channels (Homo sapiens, UniProt O43525+O43526); assay type: cell-based
Procedure, shortened: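 CHO cells stably expressing Kv7.2/Kv7.3 were grown in F12 with 10% FBS and 600 μg/mL G418. Cells were recorded by amphotericin B (250 μg/mL) perforated patch at room temperature. Internal was KCl 150, MgCl2 5, HEPES 10 mM, pH 7.4; external was NaCl 160, KCl 2.5, MgCl2 1, CaCl2 2, glucose 10, HEPES 20 mM, pH 7.4. Current was measured at 0 mV. Activation used −110 to 30 mV steps (10 mV increments) then 0 mV, with a Boltzmann fit. IC50 came from a logistic fit; τ from a single exponential.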

Kv7.5 [1] = settings: read-out: IC50, inhibition of Kv7.5; cited from earlier work
hippocampal neurons = assay type: cell-based, rat; settings: for depolarizing shift of resting membrane potential (RMP): hippocampal neurons
[2] = system: native M-current in hippocampal neurons; assay: Native M-current recording in cultured hippocampal neurons; assay type: cell-based, rat; settings: measured at −20 mV
Kv7.2 channel [3] = target: T1, Kv7.2 channel (Homo sapiens, UniProt O43526); assay: Single-channel recordings; assay type: cell-based
Procedure, shortened: (§1)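 Cell-attached single-channel recording was done at room temperature on transfected HEK293T cells. Pipettes (8–10 MΩ) held bath solution: NaCl 150, KCl 5, MgCl2 1, CaCl2 2, HEPES 10 mM, pH 7.4. Data were […] and filtered at 0.8–1 kHz. Patch potential of 0 mV was set from Vm = RMP − Vpipette, with RMP from current clamp. Open probability and conductance came from all-point amplitude histograms, with recordings before and after drug.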

Kv7.1-Kv7.4 channels = settings: read-out: IC50, inhibition of Kv7.1-Kv7.4 channels; cited from earlier work
Kv7.2 D212A channel = Kv7.2 D212A channel (Homo sapiens, UniProt O43526, D212A); assay: Whole-cell patch-clamp of Kv7.2 D212A mutant channel; assay type: cell-based
Kv7.2 channel [4] = target: T1, Kv7.2 channel; assay: Perforated whole-cell patch-clamp of Kv7.2 current in transfected HEK293T cells; assay type: cell-based
Procedure, shortened: (§2)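 Human Kv7.2 or Kv7.5 cDNA in pcDNA3.1 was co-transfected with GFP into HEK293T cells using lipofectamine 2000 and recorded 24 h later. Recording used perforated patch (amphotericin B 250 μg/mL in pipette) with internal KCl 150, MgCl2 5, HEPES 10 mM, pH 7.4, and external NaCl 160, KCl 2.5, MgCl2 1, CaCl2 2, glucose 10, HEPES 20 mM, pH 7.4, at room temperature. IC50 came from a logistic fit, activation curves from Boltzmann fits, and τ values from single exponentials (activation 0 mV, deactivation −120 mV).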

GIRK1/2 channels = settings: read-out: IC50, GIRK1/2 channels; cited from earlier work
Kv7.5 [5] = target: Kv7.5 (Homo sapiens, UniProt Q9NR82); assay: Perforated whole-cell patch-clamp of Kv7.5 current in transfected HEK293T cells; assay type: cell-based
Kv7.5 (Homo sapiens, UniProt Q9NR82), sequence (Q9NR82 whole entry): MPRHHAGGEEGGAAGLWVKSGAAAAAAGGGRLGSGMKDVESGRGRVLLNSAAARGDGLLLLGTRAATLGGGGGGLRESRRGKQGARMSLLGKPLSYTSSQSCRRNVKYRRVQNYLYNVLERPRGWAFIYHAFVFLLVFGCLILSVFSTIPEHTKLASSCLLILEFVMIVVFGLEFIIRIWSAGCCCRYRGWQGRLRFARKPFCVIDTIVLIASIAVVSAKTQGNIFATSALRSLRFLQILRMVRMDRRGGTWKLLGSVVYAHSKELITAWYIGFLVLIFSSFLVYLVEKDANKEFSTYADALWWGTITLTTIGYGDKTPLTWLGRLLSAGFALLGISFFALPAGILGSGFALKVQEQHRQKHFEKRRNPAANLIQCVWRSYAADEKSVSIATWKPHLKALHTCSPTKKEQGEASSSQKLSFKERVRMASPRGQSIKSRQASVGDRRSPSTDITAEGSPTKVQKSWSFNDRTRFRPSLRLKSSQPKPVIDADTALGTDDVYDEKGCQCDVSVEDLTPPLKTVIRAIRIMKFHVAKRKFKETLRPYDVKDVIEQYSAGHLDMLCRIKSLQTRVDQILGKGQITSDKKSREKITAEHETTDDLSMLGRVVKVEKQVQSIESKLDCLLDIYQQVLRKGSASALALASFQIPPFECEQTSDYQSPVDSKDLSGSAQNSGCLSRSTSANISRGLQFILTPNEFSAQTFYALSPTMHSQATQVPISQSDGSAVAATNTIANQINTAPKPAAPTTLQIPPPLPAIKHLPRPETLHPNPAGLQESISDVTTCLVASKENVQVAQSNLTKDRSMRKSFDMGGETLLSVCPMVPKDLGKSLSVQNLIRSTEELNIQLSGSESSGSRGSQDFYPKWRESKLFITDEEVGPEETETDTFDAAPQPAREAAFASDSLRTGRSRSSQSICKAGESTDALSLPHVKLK
Procedure, shortened: as §2

W236A Kv7.2 channel = W236A Kv7.2 channel (Homo sapiens, UniProt O43526, W236A); assay: Whole-cell patch-clamp of W236A Kv7.2 mutant in HEK293T cells; assay type: cell-based; settings: HEK-293T, read-out: inhibition of W236A Kv7.2 current
Procedure, shortened: (§3)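 Alanine point mutants of human Kv7.2 were made by site-directed mutagenesis and verified by sequencing. Wild-type or mutant channels were expressed in HEK293T cells and recorded by perforated whole-cell patch clamp at room temperature. Currents were recorded before and after 10 or 30 µM test compound, and inhibition was normalized and compared with wild-type Kv7.2. n = 3–6.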

Kv3.1 channels = settings: read-out: IC50, Kv3.1 channels; cited from earlier work
[6] = daily dosage of 20 mg, patients with depression; cited from earlier work
Kv7.1 = Kv7.1 (Homo sapiens, UniProt P51787); assay: Perforated whole-cell patch-clamp of Kv7.1 current in transfected HEK293T cells; assay type: cell-based
Kv7.1, sequence (P51787 whole entry): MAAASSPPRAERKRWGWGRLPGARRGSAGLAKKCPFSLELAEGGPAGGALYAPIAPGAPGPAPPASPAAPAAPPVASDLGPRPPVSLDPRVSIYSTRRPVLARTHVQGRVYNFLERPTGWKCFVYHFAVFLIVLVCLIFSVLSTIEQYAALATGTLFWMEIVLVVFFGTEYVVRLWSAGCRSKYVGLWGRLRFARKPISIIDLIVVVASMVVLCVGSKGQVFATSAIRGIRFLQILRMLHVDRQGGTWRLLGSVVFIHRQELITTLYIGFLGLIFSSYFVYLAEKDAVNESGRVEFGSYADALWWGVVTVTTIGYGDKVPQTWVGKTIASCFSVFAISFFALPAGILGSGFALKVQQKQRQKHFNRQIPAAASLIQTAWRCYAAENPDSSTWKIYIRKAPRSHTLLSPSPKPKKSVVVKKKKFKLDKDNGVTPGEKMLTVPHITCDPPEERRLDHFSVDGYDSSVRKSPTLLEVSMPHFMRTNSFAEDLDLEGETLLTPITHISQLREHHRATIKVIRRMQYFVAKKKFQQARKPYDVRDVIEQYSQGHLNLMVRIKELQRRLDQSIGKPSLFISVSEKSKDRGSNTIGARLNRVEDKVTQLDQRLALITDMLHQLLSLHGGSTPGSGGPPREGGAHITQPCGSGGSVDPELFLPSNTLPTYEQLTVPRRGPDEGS

F305A Kv7.2 channel = F305A Kv7.2 channel (Homo sapiens, UniProt O43526, F305A); assay: Whole-cell patch-clamp of F305A Kv7.2 mutant in HEK293T cells; assay type: cell-based; settings: 10 or 30 µM paroxetine, vs WT Kv7.2
Procedure, shortened: as §3

F240A Kv7.2 channel = F240A Kv7.2 channel (Homo sapiens, UniProt O43526, F240A); assay: Whole-cell patch-clamp of F240A Kv7.2 mutant in HEK293T cells; assay type: cell-based; settings: HEK-293T, read-out: inhibition of F240A Kv7.2 current
Procedure, shortened: as §3

Kv7.4 = Kv7.4 (Homo sapiens, UniProt P56696); assay: Perforated whole-cell patch-clamp of Kv7.4 current in transfected HEK293T cells; assay type: cell-based
Kv7.4, sequence (P56696 whole entry): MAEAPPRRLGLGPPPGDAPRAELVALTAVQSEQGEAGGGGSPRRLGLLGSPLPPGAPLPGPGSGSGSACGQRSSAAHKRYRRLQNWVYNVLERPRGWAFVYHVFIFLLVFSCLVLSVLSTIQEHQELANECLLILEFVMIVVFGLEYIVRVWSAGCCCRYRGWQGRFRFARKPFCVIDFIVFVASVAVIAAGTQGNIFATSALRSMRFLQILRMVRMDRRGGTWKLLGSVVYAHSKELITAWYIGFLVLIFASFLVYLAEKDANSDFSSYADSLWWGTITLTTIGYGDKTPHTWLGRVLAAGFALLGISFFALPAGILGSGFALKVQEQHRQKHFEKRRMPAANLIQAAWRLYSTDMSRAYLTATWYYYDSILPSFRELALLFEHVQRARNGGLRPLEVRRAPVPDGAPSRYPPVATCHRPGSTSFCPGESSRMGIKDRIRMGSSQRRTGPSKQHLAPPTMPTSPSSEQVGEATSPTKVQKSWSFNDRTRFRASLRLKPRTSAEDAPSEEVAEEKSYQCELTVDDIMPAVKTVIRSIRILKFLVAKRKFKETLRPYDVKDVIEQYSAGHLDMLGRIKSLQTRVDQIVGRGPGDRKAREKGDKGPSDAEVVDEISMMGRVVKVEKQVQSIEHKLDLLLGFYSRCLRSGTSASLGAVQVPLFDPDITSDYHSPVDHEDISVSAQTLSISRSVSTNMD

L299A Kv7.2 channel = L299A Kv7.2 channel (Homo sapiens, UniProt O43526, L299A); assay: Whole-cell patch-clamp of L299A Kv7.2 mutant in HEK293T cells; assay type: cell-based; settings: HEK-293T, read-out: inhibition of F299A Kv7.2 current
Procedure, shortened: as §3

F304A Kv7.2 channel = assay: Whole-cell patch-clamp of F304A Kv7.2 mutant in HEK293T cells; assay type: cell-based, human; settings: 10 or 30 µM paroxetine, vs WT Kv7.2
Procedure, shortened: as §3

[7] = target: Kv7.2/Kv7.3 single-channels (Homo sapiens, UniProt O43525+O43526); assay: Single-channel recordings; assay type: cell-based; settings: paroxetine 3 μΜ
Procedure, shortened: as §1

[8] = target: Kv7.2 D212A/Kv7.3 heteromeric channels (Homo sapiens, UniProt O43525+O43526, D212A); assay: Whole-cell patch-clamp of Kv7.2 D212A/Kv7.3 heteromeric channels; assay type: cell-based

For CC[C@H](C(=O)Nc1ccccc1N1CCCC1)c1ccccc1 [ML252], the IC50 (neuronal Kv7) is listed as 1 to 6 µM.

For O=C1c2ccccc2C(Cc2ccncc2)(Cc2ccncc2)c2ccccc21 [XE991], the “inhibition of Kv7.2/Kv7.3 currents recorded at 0 mV” value (Kv7.2/Kv7.3 channels; 3 μM, CHO cells, n = 5) is given as 81.4 ± 1.5%, the IC50 (Kv7.5 [1]) is given as roughly 60 µM and the “firings in hippocampal neurons” value (hippocampal neurons; 3 μM XE991, n = 6) is given as “increased firings”. The “depolarizing shift of resting membrane potential (RMP)” value (hippocampal neurons; 1 μΜ) was 6.2 ± 2.2 mV, the “depolarizing shift of resting membrane potential (RMP)” value (hippocampal neurons; 3 μΜ) was 9.7 ± 1.2 mV and the “inhibition of M-current” value ([2]; 3 μΜ) was 21.2 ± 2.0%. For the same molecule, the “Kv7.2 single-channel open probability” value (Kv7.2 channel [3]; XE991 3 μΜ, control 0.21 ± 0.02) was 0.05 ± 0.01, the Kv7.2 single-channel conductance (Kv7.2 channel [3]; XE991 3 μΜ, control 7.7 ± 0.8 pS) was 8.0 ± 0.4 pS and the IC50 (Kv7.1-Kv7.4 channels) was 1 to 5 µM.

For Fc1ccc([C@@H]2CCNC[C@H]2COc2ccc3c(c2)OCO3)cc1 [paroxetine, paroxetine hydrochloride], the IC50 (Kv7.2 D212A channel) was 41 ± 5.6 µM, the “reduction of inhibitory effect by D212A mutation versus wild type” value (Kv7.2 D212A channel; Kv7.2 D212A vs Kv7.2) was “approximately three-fold” and the IC50 (Kv7.2/Kv7.3 channels) was 3.6 ± 0.2 µM. For the same molecule, the inhibition at 3 µM (Kv7.2/Kv7.3 channels; CHO, read-out: inhibition of Kv7.2/Kv7.3 currents recorded at 0 mV) was 62.8 ± 6.5%, the “τdeactivation (−120 mV) of Kv7.2/Kv7.3” value (Kv7.2/Kv7.3 channels; paroxetine 3 μΜ, control 14.4 ± 1.1 ms) was 12.6 ± 0.7 ms and the “τactivation (0 mV) of Kv7.2/Kv7.3” value (Kv7.2/Kv7.3 channels; paroxetine 3 μΜ, control 94.5 ± 11.0 ms) was 112.8 ± 9.0 ms. The “V1/2 (half activation voltage) of Kv7.2/Kv7.3 in presence of paroxetine” value (Kv7.2/Kv7.3 channels; paroxetine 3 μΜ, control −3.9 ± 1.2 mV, not significant) was −7.5 ± 3.5 mV, the IC50 (Kv7.2 channel [4]) was 12.3 ± 6.5 µM and the inhibition at 10 µM (Kv7.2 channel [4]; HEK-293T, read-out: inhibition of WT Kv7.2 current) was 56.6 ± 2.9%. For the same molecule, the “τdeactivation (−120 mV) of Kv7.2” value (Kv7.2 channel [4]; paroxetine 10 μM, control 24.9 ± 10.0 ms) was 18.6 ± 6.9 ms, the “τactivation (0 mV) of Kv7.2” value (Kv7.2 channel [4]; paroxetine 10 μM, control 132.6 ± 15.0 ms) was 141.7 ± 15.8 ms and the “V1/2 of Kv7.2 in presence of paroxetine” value (Kv7.2 channel [4]; paroxetine 10 μM, control −12.0 ± 0.8 mV) was −9.1 ± 2.0 mV. For the same molecule, the IC50 (GIRK1/2 channels) was 13.8 ± 2.9 µM, the IC50 (Kv7.5 [5]) was 37.2 ± 5.2 µM and the “V1/2 of Kv7.5 in presence of paroxetine” value (Kv7.5 [5]; paroxetine 20 μM, control −32.7 ± 5.7 mV) was −33.6 ± 6.1 mV. For the same molecule, the “τdeactivation (−120 mV) of Kv7.5” value (Kv7.5 [5]; paroxetine, control 36.7 ± 1.7 ms) was 35.4 ± 5.0 ms, the “τactivation (0 mV) of Kv7.5” value (Kv7.5 [5]; paroxetine, control 77.4 ± 5.3 ms) was 79.8 ± 17.6 ms and the inhibition at 10 µM (W236A Kv7.2 channel) was 43.8 ± 6.8%. For the same molecule, the IC50 (Kv3.1 channels) was 9.4 ± 0.5 µM, the brain concentrations [6] was 2000 to 14000 nM and the IC50 (Kv7.1) was 71.8 ± 7.9 µM. For the same molecule, the “V1/2 of Kv7.1 in presence of paroxetine” value (Kv7.1; paroxetine 50 μM, control −3.2 ± 2.1 mV, P < 0.05) was 4.6 ± 2.1 mV, the “τdeactivation (−120 mV) of Kv7.1” value (Kv7.1; paroxetine near its IC50, control 39.9 ± 3.3 ms) was 27.9 ± 3.6 ms and the “effect of F305A mutation on paroxetine-mediated inhibition of Kv7.2” value (F305A Kv7.2 channel) was “no notable effect; also recorded: does not significantly affect”. The “resting membrane potential after drug” value (hippocampal neurons; 3 μΜ, from −57.2 ± 3.4 mV) was −48.6 ± 2.4 mV, the “resting membrane potential after drug” value (hippocampal neurons; 10 μΜ, from −62.2 ± 1.7 mV) was −48.5 ± 2.0 mV and the “firing activity of hippocampal neurons in response to current injection” value (hippocampal neurons; paroxetine at 3 and 10 μΜ) was “significantly increased”. The inhibition at 10 µM (F240A Kv7.2 channel) was 46.9 ± 9.7%, the “V1/2 of Kv7.4 in presence of paroxetine” value (Kv7.4; paroxetine 20 μM, control −14.4 ± 3.6 mV) was −15.2 ± 4.3 mV and the “τdeactivation (−120 mV) of Kv7.4” value (Kv7.4; paroxetine, control 12.1 ± 1.3 ms) was 10.9 ± 1.6 ms. For the same molecule, the “τactivation (0 mV) of Kv7.4” value (Kv7.4; paroxetine, control 131.5 ± 23.6 ms) was 131.3 ± 22.9 ms, the “inhibition of M-current” value ([2]; 3 μΜ) was 31.5 ± 4.6% and the “inhibition of M-current” value ([2]; 10 μΜ) was 52.4 ± 2.0%. The inhibition at 10 µM (L299A Kv7.2 channel) was 59.4 ± 10.4%, the “reduction of channel sensitivity to paroxetine by F304A mutation” value (F304A Kv7.2 channel) was “three-fold” and the “open probability of Kv7.2/Kv7.3 single-channels” value ([7]; 0 mV, cell-attached, control 0.28 ± 0.01) was 0.13 ± 0.01. The “single-channel conductance of Kv7.2/Kv7.3” value ([7]; control 10.9 ± 1.1 pS, not altered) was 10.4 ± 0.9 pS, the “Kv7.2 single-channel open probability” value (Kv7.2 channel [3]; paroxetine 10 μM, 0 mV, cell-attached, control 0.19 ± 0.01) was 0.09 ± 0.01 and the Kv7.2 single-channel conductance (Kv7.2 channel [3]; paroxetine 10 μM, control 7.7 ± 0.4 pS) was 7.7 ± 0.7 pS. The IC50 [8] was 9.2 ± 1.3 µM and the “reduction of inhibitory effect by D212A mutation versus wild type” value ([8]; Kv7.2 D212A/Kv7.3 vs Kv7.2/Kv7.3) was “approximately three-fold”.
